How the values were obtained:
Type in all cases: tissue-based, Muscle tissue
[1] = Cytotoxicity against human skeletal muscle Myoblast assessed as increase in mitochondrial DNA on day 2 by RT-PCR relative to untreated control
Summary of the method: (§1)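 Myoblasts were treated from 20-30% confluence with NRTIs at plasma Cmax levels (ddI 11.8, d4T 3.6, AZT 7.1, 3TC 8.3, ABV 3.0 μmol), singly or combined. Medium was changed every 2 days at 37°C, 5% CO2, and cells were harvested on day 2 or 5. mtDNA and nDNA were measured by LightCycler real-time PCR in duplicate. The mtDNA:nDNA ratio is expressed relative to untreated cells. Five repeats.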

[2] = Cytotoxicity against human skeletal muscle Myoblast assessed as increase in mitochondrial DNA on day 5 by RT-PCR relative to untreated control; summary of the method: as §1
[3] = Cytotoxicity against human skeletal muscle Myoblast assessed as change in MTCYB mitochondrial RNA level on day 2 by RT-PCR relative to untreated control
Summary of the method: (§2)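 Proliferating human skeletal muscle myoblasts were treated from 20-30% confluence in growth medium, with NRTIs dissolved in sterile water. Doses were plasma Cmax levels (ddI 11.8, d4T 3.6, AZT 7.1, 3TC 8.3, ABV 3.0 μmol), given singly or as combinations. Controls got medium only, and medium was renewed every 2 days at 37°C, 5% CO2. Real-time RT-PCR copies were normalized to G6PDH and expressed relative to untreated cells. Five repeats.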

[4] = Cytotoxicity against human skeletal muscle Myoblast assessed as change in MTCO3 mitochondrial RNA level on day 2 by RT-PCR relative to untreated control; summary of the method: as §2
[5] = Cytotoxicity against human skeletal muscle Myoblast assessed as change in POLG mitochondrial RNA level on day 2 by RT-PCR relative to untreated control; summary of the method: as §2
[6] = Cytotoxicity against human skeletal muscle Myoblast assessed as change in Tfam mitochondrial RNA level on day 2 by RT-PCR relative to untreated control; summary of the method: as §2
[7] = Cytotoxicity against human skeletal muscle Myoblast assessed as change in POLG mitochondrial RNA level on day 5 by RT-PCR relative to untreated control; summary of the method: as §2
[8] = Cytotoxicity against human skeletal muscle Myoblast assessed as change in Tfam mitochondrial RNA level on day 5 by RT-PCR relative to untreated control; summary of the method: as §2
[9] = Cytotoxicity against human skeletal muscle Myotube assessed as change in POLG mitochondrial RNA level on day 5 by RT-PCR relative to untreated control
Summary of the method: (§3)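 Myoblasts at 70-80% confluence were differentiated into myotubes for 72 h in alpha-MEM with 10% FCS and penicillin/streptomycin. They were then treated with NRTIs at plasma Cmax levels (ddI 11.8, d4T 3.6, AZT 7.1, 3TC 8.3, ABV 3.0 μmol) for 5 days at 37°C, 5% CO2, with medium renewed every 2 days. mtDNA:nDNA, or RNA:G6PDH copies by real-time PCR, is expressed relative to untreated cells. Five repeats.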

[10] = Cytotoxicity against human skeletal muscle Myotube assessed as change in Tfam mitochondrial RNA level on day 5 by RT-PCR relative to untreated control; summary of the method: as §3
[11] = Cytotoxicity against human skeletal muscle Myoblast at 100 uL on day 5 by WST-1 assay
Summary of the method: (§4)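 After 5 days of NRTI treatment at Cmax levels, 100 μl WST-1 reagent was added per well and incubated 1 h at 37°C, 5% CO2. Supernatant absorbance was read at 450 nm in duplicate. Results are the ratio of treated to untreated wells, run in triplicate.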

[12] = Cytotoxicity against human skeletal muscle Myotube at 100 uL on day 5 by WST-1 assay; summary of the method: as §4
[13] = Cytotoxicity against human skeletal muscle Myotube assessed as decrease in MTCO3 mitochondrial RNA level on day 5 by RT-PCR relative to untreated control; summary of the method: as §3
[14] = Cytotoxicity against human skeletal muscle Myoblast assessed as decrease in mitochondrial DNA on day 2 by RT-PCR relative to untreated control; summary of the method: as §1
[15] = Cytotoxicity against human skeletal muscle Myoblast assessed as decrease in mitochondrial DNA on day 5 by RT-PCR relative to untreated control; summary of the method: as §1
[16] = Cytotoxicity against human skeletal muscle Myotube assessed as decrease in mitochondrial DNA on day 5 by RT-PCR relative to untreated control; summary of the method: as §3
[17] = Cytotoxicity against human skeletal muscle Myoblast assessed as decrease in MTCYB mitochondrial RNA level on day 5 by RT-PCR relative to untreated control; summary of the method: as §2
[18] = Cytotoxicity against human skeletal muscle Myotube assessed as decrease in MTCYB mitochondrial RNA level on day 5 by RT-PCR relative to untreated control; summary of the method: as §3

Row | Structure (SMILES) | Ratio [1] | Ratio [2] | Activity [3] | Activity [4] | Activity [5] | Activity [6] | Activity [7] | Activity [8] | Activity [9] | Activity [10] | Activity [11] | Activity [12] | Ratio [13] | Ratio [14] | Ratio [15] | Ratio [16] | Ratio [17] | Ratio [18]
1 | Nc1nc(NC2CC2)c2ncn([C@H]3C=C[C@@H](CO)C3)c2n1.Nc1nc(NC2CC2)c2ncn([C@H]3C=C[C@@H](CO)C3)c2n1.O=S(=O)(O)O [ABACAVIR SULFATE] | 1.19 | 1.07 | Non-toxic | Non-toxic | Non-toxic | Non-toxic | Non-toxic | Non-toxic | Non-toxic | Non-toxic | Non-toxic | Non-toxic | – | – | – | – | – | –
2 | Nc1ccn([C@@H]2CS[C@H](CO)O2)c(=O)n1 [LAMIVUDINE] | 1.16 | 0.94 | Non-toxic | Non-toxic | Non-toxic | Non-toxic | Non-toxic | Non-toxic | Non-toxic | Non-toxic | Non-toxic | Non-toxic | – | – | – | – | – | –
3 | Cc1cn([C@H]2C[C@H](N=[N+]=[N-])[C@@H](CO)O2)c(=O)[nH]c1=O [ZIDOVUDINE] | 1.45 | 1.14 | Non-toxic | Non-toxic | Non-toxic | Non-toxic | Non-toxic | Non-toxic | Non-toxic | Non-toxic | Non-toxic | Non-toxic | – | – | – | – | – | –
4 | Cc1cn([C@H]2C=C[C@@H](CO)O2)c(=O)[nH]c1=O [STAVUDINE] | 1.2 | 0.98 | Non-toxic | Non-toxic | Non-toxic | Non-toxic | Non-toxic | Non-toxic | Non-toxic | Non-toxic | Non-toxic | Non-toxic | 0.69 | – | – | – | – | –
5 | O=c1[nH]cnc2c1ncn2[C@H]1CC[C@@H](CO)O1 [DIDANOSINE] | – | – | Non-toxic | Non-toxic | Non-toxic | Non-toxic | Non-toxic | Non-toxic | Non-toxic | Non-toxic | Non-toxic | Non-toxic | – | 0.51 | 0.22 | 0.5 | 0.51 | 0.66
